This is an account of results in ChEMBL document CHEMBL2417493, “Novel cycloalkylthiophene-imine derivatives bearing benzothiazole scaffold: synthesis, characterization and antiviral activity evaluation” (Bioorg Med Chem Lett, 2013).

In data set [1] the test system is Influenza A virus. Put plainly: Antiviral activity against influenza A virus H1N1 infected in dog MDCK cells assessed as inhibition of virus-induced cytopathogenicity at 32 ug/ml after 48 hrs by crystal violet staining method. The data set is classed as functional, organism-based. An outline of the steps:
(§1)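 Single-concentration screen with these pairings: RD/EV71, HepG2/CVB5, HeLa/ADV7, MDCK/H1N1. Cells were infected and kept 48 h in the presence of compound at one fixed concentration; some EV71 tests used the lower level. Inhibition of virus proliferation was read by crystal violet staining.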
A general note: Damage to the host cells serves as the signal in cytopathic effect assays.

Data set [2] deals with Enterovirus. Put plainly: Antiviral activity against Enterovirus 71 infected in human rhabdomyosarcoma cells assessed as inhibition of virus-induced cytopathogenicity after 48 hrs by crystal violet staining method. The data set is classed as functional, organism-based. An outline of the steps:
(§2)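 Virus–cell pairings were EV71 in RD, CVB5 in HepG2, ADV7 in HeLa and influenza A H1N1 in MDCK. Compounds were added […], and total infectivity was read by crystal violet staining. EC50 is the concentration reducing viral replication by 50%. Values are mean SD of three independent experiments.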

Data set [3] relates to Influenza A virus. Briefly: Antiviral activity against influenza A virus H1N1 infected in dog MDCK cells assessed as inhibition of virus-induced cytopathogenicity after 48 hrs by crystal violet staining method. The format is functional, organism-based. An outline of the steps:
as §2

Data set [4] deals with unidentified adenovirus. Briefly: Antiviral activity against Adenovirus type 7 infected in human HeLa cells assessed as inhibition of virus-induced cytopathogenicity at 32 ug/ml after 48 hrs by crystal violet staining method. The format is functional. The essentials: as §1
Data set [5] is described as follows: Cytotoxicity against human HepG2 cells after 72 hrs by MTT assay. The format is cell-based. The essentials: (§3)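 MTT assay on RD (rhabdomyosarcoma), HepG2 and HeLa cell lines. CC50 is the concentration that cut cell viability by 50% relative to 0.1% DMSO-treated mock-control cells. Values are mean and SD of three independent experiments.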
Data set [6] has as its system unidentified adenovirus. Briefly: Antiviral activity against Adenovirus type 7 infected in human HeLa cells assessed as inhibition of virus-induced cytopathogenicity after 48 hrs by crystal violet staining method. The format is functional, organism-based. An outline of the steps: as §2
The nature of data set [7]: Selectivity index, ratio of CC50 for human HepG2 cells to EC50 for Coxsackievirus B5 infected in human HepG2 cells. The format is toxicity, cell-based. The conditions noted are these: read-out: Ratio CC50/EC50. The essentials: (§4)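 Antiviral pairings were EV71 in RD cells, CVB5 in HepG2 cells and ADV7 in HeLa cells. Compounds were added […], and total infectivity was read by crystal violet staining. EC50 is the concentration that cut viral replication by 50%. CC50 came from MTT relative to 0.1% DMSO mock control. SI = CC50/EC50. Data are from three independent experiments.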

Data set [8] is described as follows: Cytotoxicity against human rhabdomyosarcoma cells after 72 hrs by MTT assay. The data set is classed as cell-based, Rhabdomyosarcoma cell. An outline of the steps: as §3
For orientation: Formazan colour is commonly taken as a measure of viable cells.

A short description of data set [9]: Cytotoxicity against human HeLa cells after 72 hrs by MTT assay. The format is cell-based. An outline of the steps:
as §3

The subject of data set [10] is Enterovirus. Briefly: Antiviral activity against Enterovirus 71 infected in human rhabdomyosarcoma cells assessed as inhibition of virus-induced cytopathogenicity at 32 ug/ml after 48 hrs by crystal violet staining method. The data set is classed as functional. The essentials: as §1
Data set [11] has as its system Coxsackievirus B5. Briefly: Antiviral activity against Coxsackievirus B5 infected in human HepG2 cells assessed as inhibition of virus-induced cytopathogenicity after 48 hrs by crystal violet staining method. The conditions noted are these: for EC50: Enterovirus B, HepG2, 48 h. The data set is classed as functional, organism-based. An outline of the steps: as §2

Data set [12] concerns Coxsackievirus B5. Briefly: Antiviral activity against Coxsackievirus B5 infected in human HepG2 cells assessed as inhibition of virus-induced cytopathogenicity at 32 ug/ml after 48 hrs by crystal violet staining method. The data set is classed as functional. The essentials:
as §1

Data set [13] can be described thus: Selectivity index, ratio of CC50 for human rhabdomyosarcoma cells to EC50 for Enterovirus 71 infected in human rhabdomyosarcoma cells. The data set is classed as toxicity. The conditions noted are these: read-out: Ratio CC50/EC50. The essentials:
as §4

Values after ≈ are worked out from the molar mass of the structure shown. Active and inactive are the calls of the source. The calls are words filed in the database; no cut-off is given here.

As for `O=[N+]([O-])c1ccccc1/C=N/c1sc2c(c1-c1nc3ccccc3s1)CCCC2`, the inhibition result in the data set with Influenza A virus [1], in the data set on unidentified adenovirus [4], with Enterovirus [10] and in the data set with Coxsackievirus B5 [12] was “Active” in each case. Further, the “inhibition (INH)” value in the data set with Enterovirus [2], in the data set with Influenza A virus [3] and with unidentified adenovirus [6] was less than 50% throughout. In addition, the figures for the CC50 at 72 h in data set [5], in data set [8] and in data set [9] were 393 µg/mL (≈ 937 µM), 255 µg/mL (≈ 609 µM) and 369 µg/mL (≈ 880 µM), respectively. Also, the selectivity ratio in data set [7] came out at 35. Besides, the EC50 with Coxsackievirus B5 [11] turned out to be 11.2 µg/mL (≈ 26.7 µM).
For the compound `Clc1ccccc1/C=N/c1sc2c(c1-c1nc3ccccc3s1)CCCC2`, the inhibition result with Influenza A virus [1], in the data set on unidentified adenovirus [4], with Enterovirus [10] and in the data set with Coxsackievirus B5 [12] was “Active” throughout. For the same compound, the “inhibition (INH)” value in the data set with Enterovirus [2], in the data set on Influenza A virus [3], in the data set on unidentified adenovirus [6] and in the data set with Coxsackievirus B5 [11] was less than 50% throughout. Besides, the figures for the CC50 at 72 h in data set [5], in data set [8] and in data set [9] were 370 µg/mL (≈ 904 µM), 332 µg/mL (≈ 811 µM) and 407 µg/mL (≈ 996 µM), respectively.
As to `Oc1ccccc1/C=N/c1sc2c(c1-c1nc3cc(Cl)ccc3s1)CCC2`, the inhibition result in the data set with Influenza A virus [1], with unidentified adenovirus [4], in the data set on Enterovirus [10] and in the data set on Coxsackievirus B5 [12] was “Active” each time. For the same compound, the concentration giving a half-maximal response (EC50) in the data set with Enterovirus [2] (Enterovirus, 71, 48 h) is 13.9 µg/mL (≈ 33.8 µM). The “inhibition (INH)” value with Influenza A virus [3], in the data set on unidentified adenovirus [6] and with Coxsackievirus B5 [11] was less than 50% in each case. Moreover, the CC50 at 72 h in [5] was determined as 210 µg/mL (≈ 511 µM); in data set [8], 269 µg/mL (≈ 655 µM); in data set [9], 251 µg/mL (≈ 610 µM). In data set [13], the selectivity ratio worked out at 19.2.
Regarding `Clc1ccc2sc(-c3c(/N=C/C=C/c4ccccc4)sc4c3CCC4)nc2c1`, the inhibition result with Influenza A virus [1], in the data set on unidentified adenovirus [4], with Enterovirus [10] and in the data set on Coxsackievirus B5 [12] was “Active” each time. Moreover, the “inhibition (INH)” value in the data set with Enterovirus [2], in the data set on Influenza A virus [3], in the data set on unidentified adenovirus [6] and with Coxsackievirus B5 [11] was less than 50% each time. Besides, the values for the CC50 at 72 h in data set [5], in data set [8] and in [9] were 14.9 µg/mL (≈ 35.4 µM), 122 µg/mL (≈ 291 µM) and 200 µg/mL (≈ 476 µM), respectively.
`C(=C\c1ccccc1)/C=N/c1sc2c(c1-c1nc3ccccc3s1)CCCC2`: the inhibition result in the data set on Influenza A virus [1], with unidentified adenovirus [4], with Enterovirus [10] and in the data set with Coxsackievirus B5 [12] was “Active” throughout. Besides, the “inhibition (INH)” value in the data set on Enterovirus [2], in the data set on Influenza A virus [3] and in the data set with unidentified adenovirus [6] was less than 50% each time. Also, the CC50 at 72 h amounted to 467 µg/mL (≈ 1170 µM) in [5], 207 µg/mL (≈ 517 µM) in data set [8] and 389 µg/mL (≈ 971 µM) in data set [9]. Further, the selectivity ratio in data set [7] came out at 31.6. Also, the EC50 with Coxsackievirus B5 [11] amounted to 14.7 µg/mL (≈ 36.7 µM).
Regarding `Clc1ccc(/C=N/c2sc3c(c2-c2nc4ccccc4s2)CCCC3)c(Cl)c1`, the inhibition result in the data set with Influenza A virus [1], with unidentified adenovirus [4], in the data set with Enterovirus [10] and in the data set with Coxsackievirus B5 [12] was “Active” throughout. Also, the “inhibition (INH)” value in the data set with Enterovirus [2], in the data set on Influenza A virus [3], with unidentified adenovirus [6] and with Coxsackievirus B5 [11] was less than 50% each time. For the same compound, the CC50 at 72 h is 384 µg/mL (≈ 865 µM) in [5], 56.6 µg/mL (≈ 128 µM) in [8] and 542 µg/mL (≈ 1220 µM) in data set [9].
With `Clc1ccccc1/C=N/c1sc2c(c1-c1nc3ccccc3s1)CCC2`, the inhibition result in the data set with Influenza A virus [1], in the data set on unidentified adenovirus [4], in the data set with Enterovirus [10] and with Coxsackievirus B5 [12] was “Active” in each case. Besides, the “inhibition (INH)” value in the data set with Enterovirus [2], in the data set with Influenza A virus [3], in the data set on unidentified adenovirus [6] and with Coxsackievirus B5 [11] was less than 50% each time. The CC50 at 72 h in data set [5] was 180 µg/mL (≈ 456 µM); in [8], 123 µg/mL (≈ 312 µM); in data set [9], 138 µg/mL (≈ 350 µM).
`Fc1ccccc1/C=N/c1sc2c(c1-c1nc3ccccc3s1)CCC2`: the inhibition result in the data set with Influenza A virus [1], with unidentified adenovirus [4], in the data set with Enterovirus [10] and in the data set with Coxsackievirus B5 [12] was “Active” in each case. Also, the “inhibition (INH)” value in the data set with Enterovirus [2], with Influenza A virus [3], in the data set on unidentified adenovirus [6] and in the data set on Coxsackievirus B5 [11] was less than 50% in each case. Further, the results for the CC50 at 72 h in data set [5], in data set [8] and in data set [9] were 394 µg/mL (≈ 1040 µM), 270 µg/mL (≈ 713 µM) and 355 µg/mL (≈ 938 µM), respectively.
Regarding `Fc1ccc(/C=N/c2sc3c(c2-c2nc4ccccc4s2)CCC3)cc1`, the inhibition entry in the data set with Influenza A virus [1], in the data set on unidentified adenovirus [4], in the data set with Enterovirus [10] and in the data set on Coxsackievirus B5 [12] was “Active” throughout. Also, the “inhibition (INH)” value in the data set on Enterovirus [2], with Influenza A virus [3] and in the data set on unidentified adenovirus [6] was less than 50% in each case. For the same compound, the CC50 at 72 h in data set [5] was found to be 302 µg/mL (≈ 799 µM); in [8], 290 µg/mL (≈ 765 µM); in data set [9] it was 372 µg/mL (≈ 984 µM). In addition, the selectivity ratio in [7] turned out to be 19.4. Besides, the EC50 in the data set with Coxsackievirus B5 [11] worked out at 15.5 µg/mL (≈ 41 µM).
As for `Clc1ccc(/C=N/c2sc3c(c2-c2nc4ccccc4s2)CCC3)cc1`, the inhibition result in the data set with Influenza A virus [1], with unidentified adenovirus [4], in the data set on Enterovirus [10] and in the data set on Coxsackievirus B5 [12] was “Active” each time. For the same compound, the “inhibition (INH)” value in the data set on Enterovirus [2], with Influenza A virus [3], in the data set on unidentified adenovirus [6] and in the data set on Coxsackievirus B5 [11] was less than 50% each time. Also, the CC50 at 72 h was determined as 430 µg/mL (≈ 1090 µM) in [5], 342 µg/mL (≈ 867 µM) in [8] and 380 µg/mL (≈ 963 µM) in data set [9].
`Clc1ccc(/C=N/c2sc3c(c2-c2nc4ccccc4s2)CCCC3)cc1`: the inhibition entry in the data set with Influenza A virus [1], in the data set with unidentified adenovirus [4], in the data set with Enterovirus [10] and with Coxsackievirus B5 [12] was “Active” throughout. The “inhibition (INH)” value in the data set on Enterovirus [2], in the data set on Influenza A virus [3], in the data set on unidentified adenovirus [6] and with Coxsackievirus B5 [11] was less than 50% each time. In addition, the CC50 at 72 h in data set [5] was 397 µg/mL (≈ 970 µM); in data set [8], 367 µg/mL (≈ 898 µM); in data set [9], 431 µg/mL (≈ 1050 µM).
As to `COc1cc(/C=N/c2sc3c(c2-c2nc4ccccc4s2)CCCC3)cc(OC)c1OC`, the inhibition entry in the data set with Influenza A virus [1], in the data set on unidentified adenovirus [4], with Enterovirus [10] and in the data set on Coxsackievirus B5 [12] was “Active” in each case. The “inhibition (INH)” value in the data set on Enterovirus [2], with Influenza A virus [3], with unidentified adenovirus [6] and in the data set with Coxsackievirus B5 [11] was less than 50% throughout. Also, the CC50 at 72 h came to 301 µg/mL (≈ 648 µM) in data set [5], 381 µg/mL (≈ 821 µM) in data set [8] and 448 µg/mL (≈ 963 µM) in data set [9].

The CC50 is the concentration that lowers cell viability or growth by half. A lower CC50 goes with greater toxicity to the cells. What is called EC50 is the concentration at which the effect is half-maximal.
